Only a sample is shown.
PGC1a Ac signal = compounds raising PGC1a acetylation signal, primary screen, PGC1a modulator project, cell-based, U2OS, AlphaScreen, signal-increasing mode; activation, % at 15.6 µM; AID 651723, 2012; 350,000 tested, 0.21% active; overnight;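 active = every replicate reaching activation of at least 50%, whatever the mean replicate activation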;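 note: hits raise the AlphaScreen acetylation signal above neutral controls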
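System – flag-PGC1a/GCN5 U2OS cells · Quantity – 7000 U2OS cells per well · Signal – AlphaScreen proximity luminescence, anti-acetyl-lysine antibody · Schedule – overnight compound treatment, 37 °C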
* marks the source's active call; other numbers are inactive results.

SMILES	PGC1a Ac signal
CC(N=C1NS(=O)(=O)c2ccccc21)C(=O)NCCCc1ccccc1 (stereo not given)	-47
CCCCCCCCCSc1n[nH]c(N)n1	-25
COc1ccc(NC(=O)C/C(C)=N/NC(=O)C(=O)NC(C)C)c(OC)c1	-48
COc1cc(C2Nc3cccc4cccc(c34)N2)cc(OC)c1OC(C)=O	-45
C=C1C(=O)C=C[C@]2(C)C[C@@H]3OC(=O)[C@](C)(O)[C@H]3C[C@@H]12	178*
O=C(CCNNC(=O)c1ccncc1)NCc1ccccc1	-51
CC1CN(c2oc(-c3cccs3)nc2C#N)CC(C)O1 (stereo not given)	-49
N#Cc1ccc(C(=O)CSc2nnc(-c3ccc(C(F)(F)F)cn3)s2)cc1	-47
COc1ccc(N=C2C(=Nc3ccc(OC)cc3)N(c3ccc(OC)cc3)C(=S)N2C(=O)c2ccc(OC)cc2)cc1	-46
N#CCSc1nnc(COc2ccc3ccccc3c2)o1	52*
NC(=O)c1oc2ccccc2c1NC(=O)C1CC(=O)N(c2ccccc2)C1 (stereo not given)	-42
O=C(Nc1nc2cc3c(cc2s1)OCCO3)c1ccncc1	-62
O=C(c1ccc2ccccc2c1)N1CCCC1	-46
COc1ccc(-c2ccc(OC)cc2C(=O)O)cc1	70*
COc1ccc2c(c1)CC/C(=C/c1cc(OC)c(OC)c(OC)c1)C2=O	-52
CCN1CCN(C(=O)c2c(-c3c(F)cccc3Cl)noc2C)CC1	71*
N#CC1=C(N)Oc2c(ccc3ccccc23)C1c1ccsc1 (stereo not given)	57*
CO[C@H]1CN(C)C(=O)c2ccc(NC(=O)Nc3ccccc3F)cc2OC[C@@H](C)NC[C@@H]1C	-49
CN1C2C=C3C(C#N)=C(N)C(C#N)(C#N)C(c4ccc(Br)cc4)C3C1CC2 (stereo not given)	-42
CCOCCCNc1nc2c(c(=O)n(C)c(=O)n2C)n1CCCc1ccccc1	-40
CN1CCN(c2ccc([N+](=O)[O-])cc2C(=O)Nc2ccccc2)CC1	-46
COc1cnc(-c2ccccn2)nc1Sc1ccc(C)cc1	-60
N#Cc1ccsc1NC(=O)CSc1nnc(NC2CC2)s1	-41
O=S(=O)(c1ccc(NC(=S)NCc2cccnc2)cc1)N1CCCCC1	89*
CCc1ccc(C(=O)CN(C#N)c2nc(C)cc(C)n2)cc1	-49
SMILES	PGC1a Ac signal
O=C(N/N=C/c1ccc2c(c1)OCO2)c1cc(-c2ccc(F)cc2)nc2ccccc12	-49
COc1ccc(N=C2S/C(=C\c3ccc(N4CCOCC4)o3)C(=O)N2CCc2c[nH]c3ccccc23)cc1	-62
N#C[C@@H]1[C@H](c2ccccc2C2=CCCCC2)[C@H](CO)N1C(=O)Cc1ccncc1	-45
O=C(NC1=NCCS1)C1CC(=O)N(c2ccccc2)C1 (stereo not given)	68*
CCCCn1nc(NC(=O)c2cccs2)c2cc3ccccc3nc21	-48
COc1cc(-c2cnc3c(NC=O)cc(-c4ccc(C)cc4)cn23)cc(OC)c1OC	89*
Cc1ccc(S(=O)(=O)N/N=C/c2c[nH]c3ccccc23)cc1	-105
COc1ccccc1Nc1nc(NCCC(C)C)nc(N)c1[N+](=O)[O-]	-47
Cc1ccccc1-n1nnnc1Sc1nnnn1-c1ccccc1	-46
Cn1nc([N+](=O)[O-])nc1S(C)(=O)=O	95*
O=S1(=O)CC=C(CSC(=S)NC2CCS(=O)(=O)C2)C1 (stereo not given)	-47
C[C@@H]1CN([C@@H](C)CO)C(=O)c2cc(NS(C)(=O)=O)ccc2O[C@@H](C)CCCCO[C@H]1CN(C)C(=O)Nc1ccc(F)cc1	-48
C[C@H](CO)N1C[C@H](C)[C@@H](CN(C)CC2CCOCC2)Oc2ncc(Br)cc2C1=O	-89
COc1cccc2sc(Nc3nc(-c4ccccn4)cs3)nc12	60*
O=C(Nc1cc(C(F)(F)F)ccc1N1CCOCC1)c1ccccc1	63*
CC(C)(C)C(=O)Nc1sc2c(c1-c1nc3ccccc3[nH]1)CCCC2	65*
Nc1ccccc1Oc1ncc(C(F)(F)F)cc1Cl	-46
COc1ccc(OCCCC(=O)OCC(=O)Nc2c(C)nn(-c3ccccc3)c2C)cc1	-85
C=C(C(=O)c1ccccc1)C(C(=C)C(=O)c1ccccc1)c1ccc(OC)cc1	160*
Cc1nnnn1/C(=C\c1ccccc1)C(=O)OCC(=O)Nc1cccc(S(=O)(=O)N(C)C)c1	96*
CC1=CC(C)(C)N2C(=O)C3(SCC(=O)N3c3ccc(F)cc3)c3cc(C)cc1c32 (stereo not given)	93*
CCCOc1cccc(C(=O)Nc2cc(NC(=O)c3ccco3)ccc2OC)c1	61*
Cn1cccc1C(=O)OCC(=O)Nc1ccc2c(c1)CCC2	83*
O=C(/C=C/c1ccc(F)cc1)NNC(=O)CCN1CCN(Cc2ccccc2)CC1	-52
O=C(C[C@H]1C[C@@H]2c3cc(NS(=O)(=O)c4ccc(F)cc4)ccc3O[C@@H]2[C@@H](CO)O1)N1CCc2ccccc2C1	-50
SMILES	PGC1a Ac signal
O=[N+]([O-])c1cc(-c2nnc(Nc3ccc(O)cc3)c3ccccc23)ccc1N1CCOCC1	129*
C[C@H](CO)N1C[C@H](C)[C@H](CN(C)Cc2ccc(C(=O)Nc3ccccc3N)cc2)Oc2c(NC(=O)c3ccncc3)cccc2C1=O	-52
CN=C1c2cc3cc(OC)ccc3n2CCN1Cc1ccccc1	83*
Cc1ccccc1NCC(=O)N/N=C/C(Br)=C/c1ccccc1	150*
Cc1ccc(C(=O)c2cncc(Br)c2)cc1	-42
COCCNC(=O)C(c1ccc(F)cc1)N(Cc1ccco1)C(=O)CCC(=O)Nc1nccs1 (stereo not given)	-41
Cn1cnc(S(=O)(=O)N2C[C@@H](O)COC[C@H]3O[C@H](CC(=O)NCc4cc(F)cc(F)c4)CC[C@@H]32)c1	-43
O=C(Nc1ccc(F)cc1)c1ccccc1	-52
CC(C)CC(=O)/C(=C\c1ccc(Cl)cc1Cl)n1cncn1	-60
Cc1nc(NCCc2ccccc2)c2nnn(Cc3ccccc3Cl)c2n1	-42
CCOC(=O)c1oc2ccc(S(=O)(=O)N3CCC(C)CC3)cc2c1C	-43
CCOc1ccc2nc(NCCCNC(=O)c3cc(OC)c(OC)c(OC)c3)c(C#N)cc2c1	-42
Cc1ccccc1C(=O)Nc1ccc(C(=O)O)cc1NC(=O)c1ccccc1C	-41
Cc1ccc(C(=O)N2CCN(c3ncccn3)CC2)cc1	-80
CC1(C)CC(=O)C(C=NCC(N)=O)=C(O)C1	-52
CC(Nc1ccccc1)c1cc(Cl)ccc1O (stereo not given)	-48

Bioassay records deposited in PubChem BioAssay by Broad Institute.
